# Reference: publication PMC3366067 (Blood Cancer Journal, 2012)
# Key:
# [1] = Toxicokinetic studies in mice, single agent; format: in vivo; conditions: data not shown
# pSTAT5 in SET-2 tumors = assay: pSTAT5 levels in SET-2 tumors after chronic treatment; format: in vivo, mouse; conditions: end of study
# Procedure, shortened: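 SET-2 s.c. tumors came from female SCID-beige mice dosed orally d0–d18. They were excised on the last treatment day, 3 h post-dose, and lysed. pSTAT5 was measured by western blot and compared with vehicle-treated animals.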
# MCP-1 = assay: Plasma cytokine/chemokine analysis in SET-2 tumor-bearing mice; format: in vivo, mouse; conditions: d18
# Procedure, shortened: (§1)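 Plasma came from female SCID-beige mice bearing s.c. SET-2 tumors (5 × 10^6 cells) that had been dosed orally with the test compounds in the efficacy study. It was collected on d18, 3 h post-dose. A Luminex 32-plex mouse cytokine/chemokine panel measured the analytes. Comparators were uninoculated naive mice and vehicle-treated tumor-bearing mice.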
# SET-2 xenografts = assay: Subcutaneous SET-2 model of megakaryoblastic leukemia; format: in vivo, mouse; conditions: d18
# Procedure, shortened: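 Female SCID-beige mice (9 weeks; n=12 per group) were implanted s.c. with 5 × 10^6 SET-2 cells in Matrigel. From d33 post-implantation, they were dosed orally for 19 days (d0–d18), with separate doses at least 8 h apart. Tumor volume was measured by caliper as (w²×l)/2, and tumors were weighed at the end. Synergy was assessed by Clarke's CI, with <0 counted as synergy. Statistics used ANOVA/Dunnett.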
# [2] = tested on: IL-6, IP-10, KC and MIP-1α; assay: Plasma cytokine/chemokine analysis in SET-2 tumor-bearing mice; format: in vivo, mouse
# Procedure, shortened: as §1
# [3] = Pharmacokinetic analysis of pracinostat and pacritinib in plasma; format: in vivo, mouse; conditions: d14 vs d1
# [4] = tested on: pFLT3, FLT3 in MOLM-13 tumors; assay: Western blot analysis of MOLM-13 tumors; format: in vivo, mouse; conditions: chronic treatment with pacritinib alone, d7
# MOLM-13 s.c. xenografts = assay: Subcutaneous MOLM-13 xenograft model; format: in vivo, mouse; conditions: for reduction in tumor weight: d7
# Procedure, shortened: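 Female SCID mice (n=12 per group) were given 5 × 10^6 MOLM-13 cells s.c. with Matrigel. Treatment started on d11 and ran 8 days, all oral: 50 mg/kg pacritinib daily in the evenings and 75 mg/kg pracinostat every other day. On the last day, tumors were excised and weighed. Metastases to lungs, breast fat-pad and lymph nodes were counted. Statistics used ANOVA/Dunnett.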
# [5] = tested on: pJAK2, JAK2, pSTAT5 and STAT5 in JAK2^V617F mutant cells (HEL92.1.7 and SET-2); assay: Western blot of JAK-STAT signaling; format: cell-based, human; conditions: 125–500 nM for 24 h
# Procedure, shortened: (§2)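 Cells were treated with test compound at 125–500 nM for 24 h, then lysed. Western blots of 25 μg total lysate were probed for pJAK2 (Y1007/1008), JAK2, pSTAT5 (Y694) and STAT5. JAK2V617F lines were compared with JAK2 wt lines.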
# [6] = tested on: pJAK2, JAK2, pSTAT5 and STAT5 in JAK2 wt 32D cells; assay: Western blot of JAK-STAT signaling; format: cell-based, murine; conditions: 125–500 nM for 24 h
# Procedure, shortened: as §2
# [7] = tested on: pFLT3, FLT3 and pSTAT5 in RS4;11 cells (wt FLT3); assay: Western blot of FLT3 signaling; format: cell-based, human; conditions: RS4;11, 24 h, compared with FLT3-ITD cell lines
# Procedure, shortened: (§3)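 Cells were treated with test compound at graded concentrations for 24 h, then lysed. Western blots loaded 50 μg total lysate for pFLT3 (Y591) and FLT3, and 25 μg for the other proteins. Other antibodies were pSTAT5 (Y694) and STAT5. FLT3-ITD lines were compared with wt-FLT3 RS4;11 cells.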
# [8] = tested on: pFLT3 (Y591) in MOLM-13 cells (FLT3-ITD); assay: Western blot of FLT3 signaling; format: cell-based, human; conditions: 500 nM, 24 h
# Procedure, shortened: as §3
# [9] = tested on: pFLT3 (Y591) in MV4-11 cells (FLT3-ITD); assay: Western blot of FLT3 signaling; format: cell-based, human; conditions: 500 nM, 24 h
# Procedure, shortened: as §3
# [10] = tested on: panel of 11 AML cell lines; assay: Cell proliferation assay; format: cell-based; conditions: Homo sapiens, 48 h, read-out: IC50 on cell proliferation
# Procedure, shortened: (§4)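 Cells were seeded at a predetermined optimal density in log phase and rested 2 h before treatment. They were then exposed for 48 h to test compound in 9 serial-dilution steps from 10 μM to 1.5 nM, with 0.1% solvent. Viability was read by CellTiter-Glo luminescence. At least three independent experiments were run in triplicate, and IC50 came from curve fitting.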
# MV4-11 xenografts = assay: Subcutaneous MV4-11 xenograft model; format: in vivo, mouse
# Procedure, shortened: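 Female BALB/c nude mice (8–10 weeks; n=10 per group) were implanted s.c. in the right flank with 1 × 10^7 MV4-11 cells in serum-free medium mixed 1:1 with Matrigel. From d9, they received 25 or 50 mg/kg per day by oral gavage (10 ml/kg) for 21 days. Tumor volume was measured by caliper as (w²×l)/2. Statistics used ANOVA/Bonferroni.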
# [11] = tested on: pJAK2, JAK2, pSTAT5 and STAT5 in JAK2 wt KARPAS 1106-P cells; assay: Western blot of JAK-STAT signaling; format: cell-based; conditions: data not shown
# Procedure, shortened: as §2
# HEL92.1.7 xenografts = assay: Subcutaneous HEL92.1.7 xenograft model; format: in vivo, mouse; conditions: HEL92.1.7 model, 75 or 125 mg/kg every other day for 17 days
# Procedure, shortened: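 Female BALB/c nude mice (8–10 weeks; n=5 per group) were implanted s.c. in the right flank with 5 × 10^6 HEL92.1.7 cells in serum-free medium mixed 1:1 with Matrigel. From d18, they were dosed by oral gavage (10 ml/kg) at 75 or 125 mg/kg every other day for 17 days. Tumor volume was measured by caliper as (w²×l)/2.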
# [12] = tested on: HL-60 cells engrafted orthotopically; assay: Orthotopic AML model; format: in vivo, mouse
# Procedure, shortened: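 Female SCID mice (n=6 per group) received 1 × 10^7 HL-60 cells i.v. in 100 μl serum-free medium. From d30, once disease was established, they were dosed with 125 mg/kg test compound thrice weekly by oral gavage at 10 ml/kg. Paralysis symptoms were scored. Blood counts were taken from tail blood with a hematology analyzer and compared with age-matched uninoculated SCID mice. Statistics used ANOVA/Bonferroni.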
# HL-60 = assay: Cell proliferation assay and in vitro synergy; format: cell-based; conditions: Homo sapiens, HL-60, 48 h, read-out: IC50 on cell proliferation
# Procedure, shortened: as §4
# [13] = pacritinib 150 mg/kg twice daily
structure (smiles),measurement,setting,value
C1=C/COCc2cc(ccc2OCCN2CCCC2)Nc2nccc(n2)-c2cccc(c2)COC/1 [pacritinib],increase in exposure following repeated dosing,[1],two-fold
same,decrease of pSTAT5 levels in tumors,"pSTAT5 in SET-2 tumors; pacritinib 150 mg/kg twice daily, 3 h post dose",about 50%
same,reduction of plasma MCP-1 levels,MCP-1; pacritinib single agent,10%
same,TGI (tumor volume),SET-2 xenografts; [13],61%
same,TGI on the basis of tumor weight,SET-2 xenografts; [13],47%
same,"plasma IL-6, IP-10, KC and MIP-1α",[2]; single-agent pacritinib,normalization
same,increase in AUC after chronic dosing in combination,[3]; pacritinib,approximately four-fold
same,increase in Cmax after chronic dosing in combination,[3]; pacritinib,approximately two-fold
same,total levels of FLT3 in tumors,[4],increased expression total levels of FLT3 significantly
same,reduction in tumor weight,MOLM-13 s.c. xenografts; pacritinib 50 mg/kg daily,14.7%
same,reduction of metastatic incidences,MOLM-13 s.c. xenografts; single-agent pacritinib,60%
CCCCc1nc2cc(/C=C/C(=O)NO)ccc2n1CCN(CC)CC [pracinostat],"pJAK2 (Y1007/08) and pSTAT5 (Y694) levels, total JAK2 and STAT5 protein",[5],decreased
same,pSTAT5 levels in tumors compared with vehicle treated animals,pSTAT5 in SET-2 tumors; pracinostat 75 mg/kg every other day,increased pSTAT5 levels
same,"pJAK2, JAK2, pSTAT5 and STAT5 protein levels",[6],remained unaffected
same,"levels of pFLT3 and FLT3, and pSTAT5",[7],"reduced, but to a lesser extent"
same,pFLT3 (Y591) level,[8],near-total ablation
same,reduction of plasma MCP-1 levels,MCP-1; pracinostat single agent,40%
same,TGI on the basis of tumor weight,SET-2 xenografts; pracinostat 75 mg/kg q.o.d,42.5%
same,pFLT3 (Y591) level,[9],near-total ablation
same,IC50,[10],70 to 560 nM
same,Complete tumor regression at the end of the treatment,MV4-11 xenografts; 50 mg/kg per day for 21 days,6 out of 10
same,maximum body weight loss,"MV4-11 xenografts; MV4-11 model, 25 or 50 mg/kg per day for 21 days",7%
same,"plasma IL-6, IP-10, KC and MIP-1α",[2]; single-agent pracinostat,normalization
same,pharmacokinetic parameters after 14 days of co-administration with pacritinib,[3]; pracinostat,similar
same,reduction in tumor weight,MOLM-13 s.c. xenografts; pracinostat 75 mg/kg q.o.d,19.2%
same,reduction of metastatic incidences,MOLM-13 s.c. xenografts; single-agent pracinostat,50%
same,"pJAK2, JAK2, pSTAT5 and STAT5 protein levels",[11],remained unaffected
same,maximum body weight loss,HEL92.1.7 xenografts,4.7%
same,numbers of platelets,[12]; 125 mg/kg thrice weekly,without significantly reducing
same,delay of the disease onset,[12]; 125 mg/kg thrice weekly from d30,17 days
same,"blood counts (white blood counts, lymphocyte counts)","[12]; 125 mg/kg thrice weekly, d15 of the study",normalizing blood counts to the levels of disease-free mice
same,reduction of death caused by progressive AML,"[12]; 125 mg/kg thrice weekly, study d24",50%
same,IC50,HL-60,70 nM
